From PubChem
proCasp3 act = activates human procaspase-3; P42574; recombinant procaspase-3 D3A, Ac-DEVD-pNA absorbance 405 nm; activation, % at 8.5 µM; 330,000 tested, 0.11% active;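 active means activation above the mean of all tested compounds plus 3 SD, cut at about 21% in these data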;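 further: 0% = DMSO alone and 100% = DMSO wells spiked with extra 5 µM PC-3 D3A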
Target sequence (P42574 whole entry D9A/D28A/D175A): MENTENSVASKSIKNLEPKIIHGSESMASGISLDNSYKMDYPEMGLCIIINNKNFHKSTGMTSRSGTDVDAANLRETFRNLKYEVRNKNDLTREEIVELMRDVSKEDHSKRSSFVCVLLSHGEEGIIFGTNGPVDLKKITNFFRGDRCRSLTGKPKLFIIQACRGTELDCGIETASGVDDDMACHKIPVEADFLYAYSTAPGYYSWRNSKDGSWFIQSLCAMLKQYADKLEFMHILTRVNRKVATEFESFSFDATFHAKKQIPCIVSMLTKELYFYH
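assay system = Procaspase-3 D3A mutant | signal = absorbance at 405 nm, 0 and 120 min | times = 1 h preincubation plus 2 h reaction at 25 °C | repeats = single replicate | read-out = % activation between DMSO and enzyme-spiked controls | medium = Zinc-free HEPES saline buffer with Triton X-100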
MsrA inh = inhibitors of bovine MsrA. inhibition, % at 15.5 µM. purified bovine MsrA, absorbance read-out. AID 651718. 360,000 tested, 0.75% active;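 further: 0% = vehicle wells with enzyme and 100% = reference inhibitor wells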
MsrA act = bovine methionine sulfoxide reductase A activation; 360,000 tested, 0.3% active; activation, % at 10.6 µM; purified bovine MsrA, absorbance read-out; in the data active means activation above about 7.5%;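 further: 0% = vehicle and 100% = reference activator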
Bfl-1 A1 inh = inhibitors of the anti-apoptotic protein A1, read as caspase activation | MEF A1-2A-BIM cells, Caspase-Glo 3/7 luminescence, 3 h; percent of clofoctol response, vehicle zero | caspase activation, % (no concentration beside the values) | 330,000 tested, 0.066% active;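 active means over half of replicate activation scores above 10%, or exactly half above 10 with the replicate mean above 10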
procasp7 counter = activates human procaspase-7, counter-screen for procaspase-3 activators | P55210 | recombinant procaspase-7, Ac-DEVD-pNA absorbance 405 nm; D23A/D198A/D206A triple mutant, cannot self-cleave; scale: DMSO 0, 5 µM enzyme 100 | activation, % at 8.5 µM | 330,000 tested, 0.093% active | AID 463210;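 active means percent activation above the screen-wide mean plus 3 SD, cut at about 25% in these data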
Target sequence (P55210 whole entry D23A/D198A/D206A): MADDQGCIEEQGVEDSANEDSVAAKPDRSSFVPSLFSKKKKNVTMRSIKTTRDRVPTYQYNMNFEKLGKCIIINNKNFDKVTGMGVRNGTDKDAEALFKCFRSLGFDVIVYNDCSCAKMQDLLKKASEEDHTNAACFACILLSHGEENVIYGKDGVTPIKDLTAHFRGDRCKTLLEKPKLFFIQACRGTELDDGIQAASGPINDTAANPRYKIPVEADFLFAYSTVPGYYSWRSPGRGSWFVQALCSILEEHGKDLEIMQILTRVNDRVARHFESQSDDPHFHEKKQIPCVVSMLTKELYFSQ
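System: Uncleavable procaspase-7 mutant enzyme; Amount: 2 µM procaspase-7 mutant as dispensed; Schedule: 1 h compound preincubation, 2 h substrate cleavage, 25 °C; Measured by: 405 nm absorbance of p-nitroaniline; Evaluation: percent activation from buffer-corrected 0–120 min absorbance change; Control set: low DMSO alone, high DMSO plus 5 µM PC-7.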
MsrA inh confirm = confirmation of bovine MsrA inhibitors; AID 651822; purified bovine MsrA, absorbance read-out; 2,300 tested, 41% active; inhibition, % at 15.5 µM; shares compounds with MsrA inh;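 further: coupled to thioredoxin reductase with NADPH and selenocystamine and DMSO as substrate; 0% = vehicle only and 100% = full effect of reference inhibitor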
Starred values were filed as active, the others as inactive; · = no result given. Sampled rows, rich in hits. Any-hit rate of the full collection: about 1.2%. Unless noted, no stated cut-off is given here; in the data, active means inhibition above about 4.5%; inactive means the rest.

SMILES | proCasp3 act | MsrA inh | MsrA act | Bfl-1 A1 inh | procasp7 counter | MsrA inh confirm
O=C(NNC(=S)NC(=O)c1ccccc1)c1cccc([N+](=O)[O-])c1 | -7 | 3 | 1 | 0 | -20 | ·
Cc1cccc(Cl)c1NC(=O)NCCCN1CCOCC1 | · | -1 | · | · | · | ·
O=C(OCc1ccccc1)N1CCC2CC1c1c(Cl)cccc12 (configuration not stated) | · | 5.6* | 0 | · | · | 0
COc1cccc(/C=C2\Oc3cc(OCC(=O)N4CCC[C@H]4C(=O)O)ccc3C2=O)c1 | -1 | 5.7* | -3 | 0 | -4 | 5.9*
CCOC(=O)N1CCN(C(=O)C[C@H]2C[C@@]3(C(=O)OC)C(=C[C@H](C(C)(C)C)O[C@@H]3C)N(Cc3ccc4c(c3)OCO4)C2=O)CC1 | · | 0 | · | · | · | ·
N#C/C(=C\c1ccco1)C(=O)Nc1ccc(S(N)(=O)=O)cc1 | 3 | 4 | -13 | 0 | -4 | ·
NC(Cc1ccc(O)cc1)C(=O)NN=Cc1ccccc1Cl (configuration not stated) | · | 1 | · | · | · | ·
N#C/C(=C\c1ccco1)C(=O)Nn1cnnc1 | 9 | 7.5* | -11 | 0 | 1 | 5.7*
CC(C)CNc1cccc2c1S(=O)(=O)N[C@@H](CC(C)C)CO2 | · | 0 | · | · | · | ·
CN(Cc1ccccc1)C(=O)c1csc([C@@H]2O[C@H](CO)[C@@H](O)[C@H]2O)n1 | · | 0 | -3 | · | · | ·
Brc1cccc(CN2CCN(c3ncc(Cc4ccccc4)cn3)CC2)n1 | · | -1 | · | · | · | ·
Nc1nc2c(-c3ccc([N+](=O)[O-])cc3)nnn2c2ccccc12 | · | -1 | · | · | · | ·
CC(C)CN=CC1=C(O)c2ccccc2C1=O | -1 | 4 | -5 | -5 | 11 | ·
CCc1ccc(S(=O)(=O)/N=C2\C=C(Nc3cccc(C(=O)O)c3)C(=O)c3ccccc32)cc1 | -5 | 52* | 1 | 0 | -10 | 53*
Cc1cc(=O)[nH]c(N/N=C/c2ccc(Br)s2)n1 | -4 | 5.5* | -5 | -1 | 13 | 4
Cc1ccc(Cl)cc1NC1=C/C(=N\S(=O)(=O)c2cccs2)c2ccccc2C1=O | -14 | 5.6* | 2 | 1 | 8 | 8.2*
Cn1cccc1/C=N/NC(N)=S | 1 | 7.4* | -1 | 1 | 15 | 4
Cc1ccnc(NC(=O)c2cccc(OC(F)F)c2)n1 | 2 | 0 | -3 | 0 | -7 | ·
O=C(N/N=C/c1cccs1)c1cccc2cc[nH]c12 | 0 | 5.2* | -7 | -1 | 0 | 4
O=C1C(C=NCCCn2ccnc2)=C(O)c2ccccc21 | -3 | 4.7* | -9 | -1 | -8 | 2
COc1ccccc1/C=C/C1=NC(=C\C=C/c2ccccc2)/C(=O)O1 | -3 | 6.4* | -6 | 1 | 5 | 2
O=C1C(C=NCCCN2CCCC2=O)=C(O)c2ccccc21 | -8 | 5.2* | -2 | -1 | 9 | 3
Oc1ccccc1C=NNc1nc2ccccc2s1 | · | 1 | -4 | · | · | ·
CN(C)c1ccc(C(=O)Nc2nnc(C3=COCCO3)o2)cc1 | 2 | 5.1* | -10 | -2 | 3 | 4
O=S(=O)(Nc1ccc2c3c(cccc13)CC2)c1ccc(F)cc1 | 4 | -1 | -2 | 0 | -4 | ·
SMILES | proCasp3 act | MsrA inh | MsrA act | Bfl-1 A1 inh | procasp7 counter | MsrA inh confirm
O=c1oc2ccccc2cc1-c1ccc(O)cc1O | 5 | 1 | -3 | 0 | 2 | ·
CN(C)/C=C/c1oc2ccc(O)cc2c1[N+](=O)[O-] | -10 | 5.5* | -5 | 0 | -21 | 4
CSc1ccc(/C=N/Nc2nc(C)cc(=O)[nH]2)cc1 | 2 | 4.9* | -5 | -3 | 3 | 4
O=C(O)c1ccc(N/N=C/c2ccncc2)cc1 | 1 | 5.7* | -6 | -9 | 12 | 4
C(=N\Nc1nc2ccccc2s1)/c1ccco1 | -1 | 6.2* | -15 | -7 | -5 | 5.5*
O=C(O)c1ccc(N/N=C/c2ccnc3ccccc23)cc1 | -11 | 0 | 2 | -6 | -10 | ·
Nc1n[nH]c(N)c1N=Nc1cccc(F)c1 | 1 | 4 | -3 | -1 | 0 | ·
c1ccc(-c2onc3cc4c(cc23)OCCO4)cc1 | -2 | 5.1* | 0 | -4 | -1 | 2
COc1ccc(-n2c(=O)[nH]cc(C(=O)Nc3ccc4c(c3)OCCO4)c2=O)cc1 | 0 | 0 | -1 | 0 | 1 | ·
O=C(O)c1ccc(N/N=C/c2ccc3nccnc3c2)cc1 | -11 | 4.8* | -8 | -8 | -8 | 3
CCc1nc(NCC2CCCO2)c(C#N)c2c1COC(C)(C)C2 (configuration not stated) | -10 | 3 | -3 | -1 | -12 | ·
O=C(CCc1ccccc1)NCCC1=CCCCC1 | 5 | 0 | -3 | 0 | -1 | ·
CC(C)C[C@H](NC(=O)c1ccc(Cl)c(Cl)c1)C(=O)N1CCC[C@H]1C(=O)NCc1ccccc1 | · | -1 | · | · | · | ·
CC1CC(=O)NN=C1c1ccc(N(C)C)c([N+](=O)[O-])c1 (configuration not stated) | -6 | 4.7* | -5 | -1 | 2 | 4
Cc1cc(=O)[nH]c(N/N=C/C=C/c2ccccc2)n1 | 5 | 11* | -8 | 0 | -6 | 4
O=C1NC(=S)N/C1=C/c1cccn1-c1ccc([N+](=O)[O-])cc1 | -2 | 5.1* | -10 | 0 | 2 | 1
NC(=S)N/N=C/c1ccc(/C=N/NC(N)=S)cc1 | -1 | 10.0* | -5 | 1 | -13 | 9.0*
COC(=O)C1=C(C(=O)OC)SC2(S1)C(C(=O)OC)=C(C(=O)OC)SC1=C2c2cc(C)ccc2NC1(C)C | -14 | 6.1* | -11 | 0 | -18 | 3
Nc1n[nH]c(N)c1N=Nc1ccc(Cl)cc1 | 0 | 6.1* | -5 | -1 | 10 | 3
COc1ccc(-c2cc(C(F)(F)F)nc(N3CCOCC3)n2)cc1OC | 2 | 0 | -1 | 0 | 14 | ·
O=C(O)c1ccc(NC2=C/C(=N/S(=O)(=O)c3cccs3)c3ccccc3C2=O)cc1 | · | 62* | -2 | · | · | 66*
Cn1c(CNC(=O)CNS(=O)(=O)c2ccc(Cl)cc2)cc(=O)n(C)c1=O | 0 | -1 | -2 | 0 | 2 | ·
Cc1ccccc1NC(=O)N(C)[C@H]1C[C@H]2c3[nH]c4c(-c5ccccc5)cccc4c3CCN2C(=O)[C@H]1[C@H](C)O | · | -1 | · | · | · | ·
CCOC(=O)C1(C)CCN1C(=O)COc1ccccc1 (configuration not stated) | · | 2 | -2 | · | · | ·
CCOC(=O)C1(N(CC)CC)Sc2cc(C)ccc2NC1=O (configuration not stated) | 4 | 1 | 1 | 0 | 4 | ·
CCc1c(-c2cccc(OC)c2)ncn1CCc1ccccc1OC | · | 1 | · | · | · | ·
Cc1cc(C)c(S(=O)(=O)/N=C2\C=C(Nc3ccc(C(=O)O)cc3)C(=O)c3ccccc32)c(C)c1 | -7 | 19* | -1 | 0 | -13 | 21*
Cc1nc2ccsc2c(=O)n1-c1cccc(Cl)c1 | 1 | -1 | -3 | 0 | 4 | ·
